Hits are enriched below; roughly 2.1% of the tested compounds scored in any of these assays.
PERK inh – human PERK inhibition, primary cell-based screen; Q9NZJ5; CHO PERK-DD fusion, SEAP luminescence translation reporter; inhibition, % at 5.6 µM; actives 0.17% (n = 220,000); AID 1416;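 active means inhibition above the mean inhibition of all tested compounds plus 3 SD, set separately per screening campaign, cut at about 2.9% in these data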;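 further: PERK kinase domain activated by AP20187 dimerizer at 100 nM; 0% = DMSO with dimerizer and 100% = rapamycin at 8.4 µM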
Autophagy HCS – modulators of autophagy. MEF GFP-LC3 puncta imaging; test concentration mostly 10 µM. calls only at 10 µM (by protocol). actives 0.98% (n = 190,000). AID 463193;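 active means percentage of spot-positive cells more than 3 SD above its plate mean, without a fluorescence outlier flag or 80% toxicity; inconclusive means no clear call, values can overlap the other calls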;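 further: spot-positive cell cutoff set from DMSO-treated cells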
Insulin prom inh – TRM-6 insulin promoter activity inhibition | TRM-6 cells (human fetal islet line), insulin promoter-eGFP reporter, imaging; reporter expression induced with tamoxifen | inhibition, % at 2 µM | actives 0.9% (n = 130,000);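 active means inhibition above the mean plus 3 SD, with well images judged a real hit on visual review, cut at about 60% in these data, passing the limit was not always enough; inconclusive means inhibition over the cutoff but images rejected on review; inactive means inhibition not above the cutoff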
Insulin prom up – MIN6 insulin promoter up-regulation. MIN6 insulin promoter-GFP reporter, high-content imaging; hits give high values. z-score at 5 µM. actives 0.3% (n = 190,000). AID 1625;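 active means z-score above 3 at 5 µM with at least 500 cells counted in the well; inconclusive means wells under 500 cells, flagged as cytotoxic or low count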
Dynein transport – blocks dynein driven cargo transport along microtubules; actives 0.47% (n = 220,000); AID 1381; z-score, hits read low; 3617.4 mouse cells, GR-EGFP nuclear translocation imaging; test concentration mostly 20 µM; stimulated with dexamethasone, 1 µM; hits give low values;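 active means plate z-score of nuclear minus cytoplasmic receptor signal below a set negative limit, without overly bright fluorescence or cell loss, cut at about -3.5 in these data, passing the limit was not always enough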;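 further: z-score of nuclear minus cytoplasmic ring GR-EGFP intensity difference per well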
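Also added – dexamethasone, 1.0 µM final · Buffer or medium – tet-free, stripped-serum medium · Schedule – induction 48 h, compound 1 h, agonist 30 min · Detection – formaldehyde fixation, Hoechst nuclear stain, 10x automated fluorescence imaging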
Dynein confirm – dynein cargo transport inhibition, confirmation; 3617.4 GR-EGFP nuclear translocation imaging, dexamethasone-induced; actives 69% (n = 1,000); AID 463116; shares compounds with Dynein transport; calls only at 20 µM;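 active means inhibition of receptor movement into the nucleus at or above a set limit in both runs, with normal cell brightness and cell count; inconclusive means limit reached in only one run, brightness and count normal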;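 further: dexamethasone at 1 µM final in well for 30 min; nuclear minus cytoplasmic GR-EGFP mean intensity difference in channel 2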
Active calls of the source: *; i = inactive; ? = inconclusive; . = not tested or not shown; + = active, no number.

SMILES	PERK inh	Autophagy HCS	Insulin prom inh	Insulin prom up	Dynein transport	Dynein confirm
O=C(COC(=O)c1ccc(CO)cc1)Nc1ccc(OC(F)F)cc1	1	i	20	-0.09	1.5	.
COC(=O)c1cc(=O)n(Cc2ccc(OC)c(OC)c2)c(=Nc2ccc(F)cc2)s1	1	i	.	0.56	-4.3*	+
Cc1nc([N+](=O)[O-])c(Br)n1CC(=O)c1cccc([N+](=O)[O-])c1	1	i	56	.	-5.5*	+
O=C(Sc1ccccc1)c1cccc(Cn2cc(C(F)(F)F)ccc2=O)c1	1	.	.	.	-3.9*	+
CC(C)(C)c1ccc(C(=O)CC(Sc2ccc(Cl)cc2)C(=O)O)cc1 (stereo not given)	0	i	.	1.3	-4.6*	+
CC(Oc1ccc(Cl)cc1)c1ccc(C#N)c(=O)[nH]1 (stereo not given)	2	i	-53	-1.5	0.049	.
Cc1nc2c(ccc3nc(NC(=O)c4ccc(S(=O)(=O)N(C)C)cc4)sc32)s1	0	i	.	-0.03	-4.1*	i
CN1CCN(C2=C(Cl)C(=O)C(c3cnc(N4CCCCC4)s3)=C(Cl)C2=O)CC1	-1	i	26	.	-4.7*	+
CC(=O)Nc1cccc(C(=O)/C=C/c2cccs2)c1	0	i	23	-0.06	-3.7*	+
Clc1ccc(N=c2ssnc2Cl)nc1	0	i	7	2.6	-3.5*	i
COC(=O)c1cc([N+](=O)[O-])c(-n2cncn2)c([N+](=O)[O-])c1	1	i	.	0	-4.6*	+
CC(=O)Nc1ccc(S(=O)(=O)NCC2CCC(C(=O)NC(C)c3ccc4c(c3)OCCO4)CC2)cc1 (stereo not given)	1	i	.	1.3	0.46	.
CC(=O)n1cc(C(C[N+](=O)[O-])SCCN)c2ccccc21 (stereo not given)	0	i	26	-0.47	-3.8*	i
CCCCCCN1C=CC(=C/C=C(\C#N)C(=O)OCC)C=C1	0	+	-133	.	-3.8	?
Clc1nc2ccccc2nc1-c1ccccc1	2	.	.	-0.1	0.26	.
CC(=O)c1sc2nc(-c3cccs3)cc(C(F)(F)F)c2c1N	2	+	.	.	-4.3	+
CCCN1C(=O)/C(=C/c2ccc3c(c2)OCO3)NC1=S	0	i	.	.	-0.68	.
CC(=O)Nc1ccc(OCC(O)Cn2nc(C)c(Br)c2C)cc1 (stereo not given)	0	i	44	0.15	-0.52	.
Cc1ccccc1NC(=O)COC(=O)c1ccc(S(C)(=O)=O)c([N+](=O)[O-])c1	1	i	-29	-0.27	-4.4*	+
N#CC(C#N)=Cc1cc2ccccc2nc1N1CCCCC1	0	i	59	-0.09	-4.4*	?
N#C/C(=N\Nc1cccc(C(F)(F)F)c1)C(=O)c1ccsc1	1	.	.	.	-0.14	.
CCCN1C/C(=C/c2ccc3c(c2)OCO3)C(=O)/C(=C/c2ccc3c(c2)OCO3)C1	0	i	-84	0.85	-4.6*	+
CCn1c(=O)c([N+](=O)[O-])c(NCC2CCCO2)c2ccccc21 (stereo not given)	-1	.	.	-0.21	-0.52	.
Cc1cc(C)c2nc(C)cc(Nc3ccc(C(=O)N(C)C)cc3)c2c1	0	.	.	-0.42	-0.34	.
O=C(/C=C/NNC(=O)c1ccc(Cl)cc1)c1ccccc1	1	i	.	0.08	-6.2*	+
SMILES	PERK inh	Autophagy HCS	Insulin prom inh	Insulin prom up	Dynein transport	Dynein confirm
COC(=O)c1ccc(NC(=O)CSC2=Nc3ccccc3C3CC=NN23)cc1 (stereo not given)	1	i	-5	.	-0.64	.
CC1(C)Cc2c(sc3c2c(=O)n(-c2cccc(Cl)c2)c(=O)n3CC(N)=O)CO1	1	.	.	-0.76	0.51	.
CN(C)c1nc(C=C(C#N)C#N)c(Cl)n1-c1ccc(F)cc1	0	i	.	0.35	-6.6*	+
COc1ccc(Oc2ccc(/C=C/C(=O)c3ccc(O)cc3)cc2[N+](=O)[O-])cc1	0	i	38	-0.23	-3.6*	+
CC(C)(c1ccccc1)c1ccc(OCC(O)CNC2CCN(Cc3ccccc3)CC2)cc1 (stereo not given)	0	+	11	?	-5*	i
CC(=O)OCCN(C)c1cc(SC(C)C)c2nonc2c1[N+](=O)[O-]	-1	i	33	0.08	-4.7*	+
COc1ccc(C(=O)CCN2CCCCCC2)cc1	1	i	7	-0.59	-0.33	.
CC1(C)CC(=O)C(C(C#Cc2ccccc2)C2=C(O)CC(C)(C)CC2=O)=C(O)C1	0	i	3	0.6	-2	.
Cc1ccccc1NC(=O)N1C2CCCC1CC(NC(=O)C1CC1)C2 (stereo not given)	1	i	23	0.11	0.15	.
Cc1cccc(NC(=O)c2ccc(COc3cccc4ccccc34)o2)n1	0	i	-19	-0.21	-0.49	.
O=C(/C=C/c1ccc(F)cc1)c1ccccc1Br	1	i	-9	-0.24	-5.7*	+
N=c1c(-c2nc3ccccc3[nH]2)cc(C(=O)c2ccco2)nn1-c1ccccc1	0	i	-14	-0.52	-0.87	.
CN(CC(=O)O)Cc1nc2ccccc2[nH]1	0	i	.	0.01	-0.41	.
COc1ccccc1C(C[N+](=O)[O-])c1c(N)n(C)c(=O)n(C)c1=O (stereo not given)	0	.	.	-0.82	-3.5*	?
O=S(=O)(/N=C(/c1ccc(F)cc1)N1CCCCC1)c1ccc(Cl)cc1	1	i	35	-0.88	-0.66	.
Cc1[nH]c2ccccc2c1CN1CCc2ccccc2C1	-1	i	6	?	-3.8*	i
CCc1ccc(C2CC(=O)N(c3cccc(F)c3)C3=C2C(=O)OC3)cc1 (stereo not given)	1	i	-47	0.19	0.52	.
CCC(=O)OCCNc1cc(SCCC(=O)OC)c2nonc2c1[N+](=O)[O-]	0	i	29	0.71	-5.6*	+
CC(C)(C)NS(=O)(=O)c1cccc(S(=O)(=O)c2cccc(S(=O)(=O)NC(C)(C)C)c2)c1	0	i	.	.	-0.34	.
O=C1OCCC1Sc1nnc(-c2ccc(F)cc2)n1Cc1ccccc1 (stereo not given)	1	i	43	0.46	1.5	.
CCOc1cc(/C=C2\C(=O)N(Cc3ccco3)C(C)=C2C(=O)OC)ccc1O	0	i	.	-0.19	-4.4*	+
COc1ccc(C(=O)/C=C/C(=O)N(CC(=O)NC2CCCCC2)CC2CCCO2)c(O)c1 (stereo not given)	-2	+	.	-0.36	-4.7	+
N=C1SCC(=O)N1c1ncc(Cc2cccc(Cl)c2)s1	0	i	-408	.	-0.85	.
CCOc1ccc(CCNC(=O)CN2C(=O)NC(CCSC)C2=O)cc1OCC (stereo not given)	0	i	.	-0.02	1	.
O=C(O)Cn1cc(/C=c2/sc3nc4ccccc4n3c2=O)c2ccccc21	2	i	36	0.35	1.7	.
O=C(Cn1ccc(C(F)(F)F)n1)N/N=C/c1ccc(N2CCOCC2)cc1	1	i	.	-0.16	-0.79	.

Compound activity as filed in PubChem BioAssay.
